# Reference: PubChem BioAssay AID1496 (Sanford-Burnham Center for Chemical Genomics, 2009)
# Screen size: about 220,000 compounds; about 990 (0.45%) were called active. The sample as a whole holds a higher share of actives than the screen did. A number with no mark means an inactive call.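 The calls were made as follows: active = inhibition over about 50% at 20 µM in the single-dose screen (limit read from the data); inactive = the rest.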
# Molecular target: Runt-related transcription factor 1 (Homo sapiens) + Core-binding factor subunit beta (Homo sapiens) (UniProt Q01196+Q13951)
# Assay: inhibitors of RUNX1 Runt–CBFb binding, primary screen, biochemical, FRET, Cerulean-Runt, Venus-CBFb, uHTS (AID 1496);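 also: 0% = DMSO wells and 100% = excess unlabeled CBFb competitor control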
# Conditions: Cerulean-Runt/Venus-CBFb FRET ratio 530/480, 1 h; at 20 µM; hits give high values
# Summary of the method: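 test system = Cerulean-Runt domain fusion protein, energy donor | probe or stimulus = Venus-CBFb binding partner, 100 nM | incubation = two 1 h room-temperature incubations shielded from light | detection = fluorescence energy transfer, 422 nm excitation, 530/480 nm emission | measure = loss of energy transfer signal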
# Runt-related transcription factor 1 (Homo sapiens) + Core-binding factor subunit beta (Homo sapiens), sequence (Q01196 whole entry, looked up): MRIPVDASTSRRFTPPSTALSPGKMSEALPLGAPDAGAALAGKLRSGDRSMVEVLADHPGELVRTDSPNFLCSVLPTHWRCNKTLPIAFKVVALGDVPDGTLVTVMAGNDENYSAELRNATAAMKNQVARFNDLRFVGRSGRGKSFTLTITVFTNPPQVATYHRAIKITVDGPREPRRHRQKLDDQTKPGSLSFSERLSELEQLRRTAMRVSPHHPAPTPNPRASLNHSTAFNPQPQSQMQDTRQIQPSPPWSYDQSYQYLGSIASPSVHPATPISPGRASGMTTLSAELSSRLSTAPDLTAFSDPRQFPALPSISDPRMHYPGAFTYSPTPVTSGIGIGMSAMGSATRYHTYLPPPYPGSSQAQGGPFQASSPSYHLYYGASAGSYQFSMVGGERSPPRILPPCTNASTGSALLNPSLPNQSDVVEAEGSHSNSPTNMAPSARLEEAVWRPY
# Runt-related transcription factor 1 (Homo sapiens) + Core-binding factor subunit beta (Homo sapiens), sequence (Q13951 whole entry, looked up): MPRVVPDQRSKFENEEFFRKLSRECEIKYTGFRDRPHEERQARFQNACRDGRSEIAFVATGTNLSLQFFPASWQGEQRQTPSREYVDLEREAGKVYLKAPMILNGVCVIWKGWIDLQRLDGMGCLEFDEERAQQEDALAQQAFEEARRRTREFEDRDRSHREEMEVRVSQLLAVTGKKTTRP
row,Structure (SMILES),inhibition
1,COc1ccc(Cl)cc1C(=O)NNC(=O)c1nc2nc(C)cc(C)n2n1,-0.8%
2,CCn1c(=N)c(S(=O)(=O)c2ccc(F)cc2)cc2c(=O)n3ccccc3nc21,10.5%
3,COC(=O)Cc1cc(=O)oc2c(C)c(O)ccc12,19.3%
4,CCCNC(=O)c1c(N)n(-c2ccc(S(N)(=O)=O)cc2)c2nc3ccccc3nc12,33%
5,COc1ccc(-c2cn3ccc(C)cc3n2)cc1,0.2%
6,CC(C)(C)OC(=O)c1c(N)n(CCCN2CCCC2=O)c2nc3ccccc3nc12,68.7% (active)
7,Cc1cc2nc3c(=O)n(Cc4ccccc4)c(=O)[nH]c3nc2cc1N,-281%
8,CCOC(=O)Cc1csc(NC(=O)COc2ccc3c(C)cc(=O)oc3c2)n1,1.8%
9,COc1ccc(/C=C2\N=C3CCCN3C2=O)cc1,1.1%
10,CC(=O)Oc1ccc(NC(=O)CCC2CCCCC2)c(C(=O)O)c1,-13.2%
11,O=C1c2ccccc2C(Nc2ccc3c(c2)OCCO3)N1Cc1ccco1 (centres undefined),70% (active)
12,COC(=O)c1ccc(COc2cc([N+](=O)[O-])cc3cccnc23)cc1,-0.8%
13,O=C(CSc1ccc(-c2ccco2)nn1)NCc1ccc2c(c1)OCO2,16.4%
14,CCCc1cc(=O)[nH]c(SCc2cc(=O)oc3c(C)c(C)ccc23)n1,-10.5%
15,Cc1cc(F)ccc1S(=O)(=O)Nc1ncnc2scc(-c3ccc(F)cc3)c12,66.8% (active)
16,O=C(NNS(=O)(=O)c1ccccc1)c1cnn(-c2ccc(Cl)cc2)c1C(F)(F)F,1.6%
17,CC(=O)Nc1cc2ccc(OC(C)=O)cc2oc1=O,86.5% (active)
18,CCC1=C(C(=O)OC)C(c2cc(OC)ccc2OC)C(C#N)=C(N)O1 (centres undefined),2%
19,CCN(CC)CCCN=C(N)N,2.2%
20,N#CC1=C(N)OC2=C(C(=O)CCC2)C1C1CC=CCC1 (centres undefined),-0.5%
21,Fc1ccc(COc2ccc(-c3nnco3)cc2)cc1,-1.3%
22,Cc1onc(-c2c(Cl)cccc2Cl)c1C(=O)NNC(=O)c1c(-c2c(Cl)cccc2Cl)noc1C,0.7%
23,COC(=O)c1ccc(C(=O)OC)c(NC(=S)N2CCCCC2)c1,54% (active)
24,COCC(C)OC(=O)c1c(N)n(CCCN2CCOCC2)c2nc3ccccc3nc12 (centres undefined),67.9% (active)
25,Cc1ccc(C(=O)Nc2cccc3ncccc23)cc1[N+](=O)[O-],-0.8%

row,Structure (SMILES),inhibition
1,O=C(C[n+]1cc(-c2ccc(Cl)c(Cl)c2)n2c1CCC2)c1cccs1,1.5%
2,CC1CCN(c2c(NCc3ccc(C(=O)NCc4ccccc4)cc3)c(=O)c2=O)CC1,0.6%
3,Cc1cccc(N2C(=O)CC(SC(N)=Nc3ccccc3)C2=O)c1 (centres undefined),-1.7%
4,N#CC1=C(N)Oc2cc(O)ccc2C1C1CCCCC1 (centres undefined),50.9% (active)
5,CC(=O)NNC(=O)c1csc(Cc2c(Cl)sc3ccc(Cl)cc23)n1,1.6%
6,Cc1cc(C(=O)N2CCC(C(=O)O)CC2)c(C(F)(F)F)o1,0%
7,O=C(Nc1ccc(Cl)cc1)Nc1ccc(C(=O)N2CCOCC2)cc1,-0.4%
8,Cc1ccc(-n2c(=O)c(C#N)cc3c(=O)n4ccccc4nc32)cc1C,19.9%
9,CC(=O)Nc1nc2c(s1)C(=O)NCC(C)(C)C2,1%
10,COC(=O)Cc1c(C)c2ccc(OCC(=O)NCc3ccc4c(c3)OCO4)cc2oc1=O,-2.3%
11,N#CC1=C(N)Oc2c(sc3ccccc23)C1c1ccco1 (centres undefined),15.7%
12,C/C(=N/OC(=O)c1c(-c2c(F)cccc2Cl)noc1C)c1cnccn1,-0.3%
13,COc1ccc(CCNC(=O)Cn2c(=O)n(CC3CCCO3)c(=O)c3ccccc32)cc1OC (centres undefined),-0.8%
14,NC(=O)c1c(Nc2nc3c(F)cccc3s2)sc2c1CCCC2,117% (active)
15,COc1ccc(C2C(C#N)=C(N)Oc3cc(N)ccc32)cc1OC (centres undefined),77.7% (active)
16,CCc1c(C)nc2c(-c3ccccc3)c(C)nn2c1Nc1ccc(NC(C)=O)cc1,-2.4%
17,Brc1ccc(CSc2ccc(-c3ccco3)nn2)cc1,53.3% (active)
18,O=C(Cn1c(-c2ccccn2)nc2ccccc21)NCCN1CCOCC1,0.6%
19,COc1ccc2nc(N3CCCC(O)C3)c(C#N)cc2c1 (centres undefined),81.1% (active)
20,O=C(NCC1CCCO1)c1cc(-c2ccccc2)nc2ccccc12 (centres undefined),1.5%
21,Oc1c(Br)cc(/C=N/NC(=S)NCC2CCCO2)cc1Br (centres undefined),0.6%
22,Nc1c(Cl)cc(S(N)(=O)=O)cc1S(N)(=O)=O,0%
23,COCCNC(=S)N1CCN(C)CC1,0.5%
24,O=C(NCc1ccco1)c1cccn2c(=O)c3c4c(sc3nc12)CCCC4,12.3%
